Assay results pooled from the literature.
Protocols differ between the studies behind these lines.
Target: Cyclin-dependent kinase 17 (CDK17, Homo sapiens, UniProt Q00537)

Compound | observed | technique | tested at | remaining binding [%]
COc1ccc2c(c1)O[C@H](c1ccc(OC)c(OC)c1)C[C@@H]2NC(=O)C1(c2ccc3c(c2)OC(F)(F)O3)CC1 | cell-free assay | competition with immobilised ligand | 1 µM | 100
O=C(c1ccc(Nc2ncc(Cl)c(-c3cc4ccccc4s3)n2)cc1)N1CCC(N2CCCC2)CC1 | binding | competition with immobilised ligand | 1 µM | 0
C[C@@H]1CN(c2cc(-c3n[nH]c4ccc(OC5(C)CC5)cc34)ncn2)C[C@H](C)O1 | cell-free assay | competition with immobilised ligand | 0.1 µM | 89
COc1ncc2cc3ccccc3nc2c1C#N | cell-free assay | competition with immobilised ligand | 5 µM | 100
O=C(Nc1c[nH]nc1C(=O)NC1CCNCC1)c1cc(F)cc(F)c1 | binding | competition with immobilised ligand | 1 µM | 20
N[C@H]1CCN(c2nccc(-c3cnn4ncccc34)n2)C1 | binding | – | 1 µM | 100
C[C@H](NC(=O)c1cnc2n1[C@](C)(Cc1ccc(C#N)cc1)C(=O)N2c1cc(Cl)c(F)c(Cl)c1)C(=O)NC1(c2ccccn2)CC1 | cell-free assay | competition with immobilised ligand | 1 µM | 100
CN(c1nccc(-c2cnn3ncccc23)n1)C1CC1 | binding | – | 1 µM | 100
Nc1ncc2c(n1)-c1c([nH]c3ccc(C#CC4CC4)cc13)CCCC2 | binding | competition with immobilised ligand | 1 µM | 85
CNC(=O)[C@@H]1CC[C@@H](n2c(-c3ccc4cnccc4c3)nc3ccc(C(=O)NCc4cccc(C(N)=O)c4)cc32)C1 | binding | competition with immobilised ligand | 1 µM | 93
C=CC(=O)N1CCC(C(=O)NCC(=O)N2CCN(c3nc(-c4cnc(N)nc4C(F)F)nc(N4CCOCC4)n3)CC2)CC1 | binding | competition with immobilised ligand | 1 µM | 89
CN(C)c1nccc(-c2cnc3ncccn23)n1 | binding | – | 1 µM | 84
Cc1cnc(Nc2ccc(C(=O)N3CCC(N4CCCC4)CC3)cc2)nc1-c1cc2ccccc2s1 | binding | competition with immobilised ligand | 1 µM | 9.2
COc1cnc(Nc2cccc(S(N)(=O)=O)c2)nc1N1CCN(c2ccccc2)C(=O)C1 | binding | competition with immobilised ligand | 1 µM | 100
Cc1noc([C@H]2C[C@@H](c3ccc(C(F)(F)F)cc3)CN(C(=O)N3CCS(=O)(=O)C3)C2)n1 | cell-free assay | competition with immobilised ligand | 1 µM | 100
CC1CCCN1c1nccc(-c2cnn3ncccc23)n1 (stereo not drawn) | binding | – | 1 µM | 100
CC1=C(C#N)[C@@H](c2ccc3[nH]nc(C)c3c2)C(C#N)=C(c2ccc(Cl)cc2)N1 | cell-free assay | competition with immobilised ligand | 1 µM | 87.2
Cc1cnn2ncc(-c3ccnc(N(C)C)n3)c2c1 | binding | – | 1 µM | 100
O=C(NCCCN1CCOCC1)c1ccc(Nc2ncc(Cl)c(-c3ccc(Cl)s3)n2)cc1 | binding | competition with immobilised ligand | 1 µM | 31
CN(C)C(=O)Cn1cc(-c2nc(C3(c4ccc(-c5cnc(N)nc5)cc4)CC3)no2)cn1 | cell-free assay | competition with immobilised ligand | 1 µM | 100
C[C@H]1CCN(c2nccc(-c3cnn4ncccc34)n2)C1 | binding | – | 1 µM | 0
